# Laboratory results published in ChEMBL document CHEMBL1671619, “Efficacy of pyrvinium pamoate against Cryptosporidium parvum infection in vitro and in a neonatal mouse model” (Antimicrob Agents Chemother, 2008).
# Active and inactive are the calls of the source. No cut-off for these calls is given here.
# How the values were obtained:
# Cryptosporidium parvum [1] = test: Antimicrobial activity against Cryptosporidium parvum infected in neonatal BALB/C mouse assessed as reduction in oocyst shedding at 100 mg/kg/day, po for 4 days treated 3 days postinfection; type: functional; set-up: scale not given: the % may be the effect or the level left
# How it was run: (§1)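 3-day-old BALB/c mice were inoculated orally with 10⁵ Iowa-isolate oocysts, and oral daily dosing started 3 days postinfection; water-treated mice served as vehicle controls. Mice were killed on day 9. Distal-colon stool (2–3 μl) was smeared, methanol-fixed and IFA-stained, and oocysts were counted over 21 fields at ×400. % reduction was taken versus vehicle mice; Mann-Whitney tests were used.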
# Cryptosporidium parvum [2] = test: Antimicrobial activity against Cryptosporidium parvum infected in neonatal BALB/C mouse assessed as reduction in oocyst shedding at 100 mg/kg/day, po for 6 days treated 3 days postinfection; type: functional; set-up: scale not given: the % may be the effect or the level left; how it was run: as §1
# Cryptosporidium parvum [3] = test: Antimicrobial activity against Cryptosporidium parvum infected in neonatal ICR swiss mouse assessed as reduction in oocyst shedding at 50 mg/kg/day, po measured on day 6; type: functional; set-up: scale not given: the % may be the effect or the level left
# Cryptosporidium parvum [4] = test: Antimicrobial activity against Cryptosporidium parvum infected in human HCT-8 cells assessed as growth inhibition after 48 hrs by ELISA; type: functional
# How it was run: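 HCT-8 cells seeded at 5 × 10⁴/well 24 h before infection, then infected with 5 × 10³ Iowa-isolate oocysts in RPMI/10% FBS/0.05% bile salts for 90 min at 37°C and washed. Drug was added and cells incubated 48 h at 37°C, formalin-fixed, then probed with rat anti-sporozoite serum, HRP anti-rat and TMB, read at A450. Freeze-thawed-oocyst background was subtracted; % inhibition was taken versus untreated infected wells. Triplicate wells, two experiments.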
# Cryptosporidium parvum [5] = test: Antimicrobial activity against Cryptosporidium parvum GCH1 infected in MDBK cells after 48 hrs by ELISA; type: functional
# Cryptosporidium parvum [6] = test: Antimicrobial activity against Cryptosporidium parvum infected in neonatal BALB/C mouse assessed as reduction in trophozoites in ileum at 100 mg/kg/day, po for 6 days by hematoxylin and eosin staining; type: functional; set-up: scale not given: the % may be the effect or the level left
# How it was run: (§2)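 Neonatal BALB/c mice were infected orally with 10⁵ oocysts and dosed orally for 6 days from day 3 postinfection, with necropsy on day 9. 1-cm sections of ileum (1–6 cm proximal to appendix), appendix/ileocecal junction and distal colon were formalin-fixed and H&E-stained. Two blinded readers counted trophozoites per 1,000 epithelial cells on duplicate sections. The per-mouse summary score summed all sections; comparison was against water-vehicle controls.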
# Cryptosporidium parvum [7] = test: Antimicrobial activity against Cryptosporidium parvum infected in neonatal BALB/C mouse assessed as reduction in trophozoites in appendix at 100 mg/kg/day, po for 6 days by hematoxylin and eosin staining; type: functional; set-up: scale not given: the % may be the effect or the level left; how it was run: as §2
# Cryptosporidium parvum [8] = test: Antimicrobial activity against Cryptosporidium parvum infected in neonatal BALB/C mouse assessed as reduction in trophozoites in colon at 100 mg/kg/day, po for 6 days by hematoxylin and eosin staining; type: functional; set-up: scale not given: the % may be the effect or the level left; how it was run: as §2
# Cryptosporidium parvum [9] = test: Antimicrobial activity against Cryptosporidium parvum infected in human HCT-8 cells after 48 hrs by ELISA; type: functional, organism-based; details: HCT-8, 48 h
# How it was run: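 HCT-8 monolayers (5 × 10⁴ cells/well, seeded 24 h before) infected with 5 × 10³ Iowa-isolate oocysts in medium with 0.05% bile salts, 90 min at 37°C, then washed. Drug added in growth medium (0.5% DMSO final for DMSO-dissolved drug), 48 h at 37°C. Formalin-fixed; rat anti-sporozoite serum, HRP anti-rat, TMB, A450. Freeze-thawed oocyst background subtracted; % inhibition vs untreated infected wells; triplicate wells, two experiments.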
# Cryptosporidium parvum [10] = test: Antimicrobial activity against Cryptosporidium parvum infected in neonatal BALB/C mouse assessed as reduction in number of trophozoites at 5 mg/kg/day, po for 6 days; set-up: scale not given: the % may be the effect or the level left
# Cryptosporidium parvum [11] = test: Antimicrobial activity against Cryptosporidium parvum infected in neonatal BALB/C mouse assessed as reduction in oocyst shedding at 5 mg/kg/day, po for 4 days treated 3 days postinfection; type: functional; set-up: scale not given: the % may be the effect or the level left
# How it was run: (§3)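 3-day-old BALB/c mice infected orally with 10⁵ Iowa-isolate oocysts. Oral dosing from day 3 post-infection, 4 or 6 consecutive days, in water with 5% DMSO or 5–10% ethanol final; vehicle controls matched. Euthanized day 9 post-infection. Distal-colon stool smears (2–3 μl) were methanol-fixed and IFA-stained. Oocysts counted over 21 fields at ×400 along a transect; reduction expressed relative to vehicle controls.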
# Cryptosporidium parvum [12] = test: Antimicrobial activity against Cryptosporidium parvum infected in neonatal BALB/C mouse assessed as reduction in oocyst shedding at 12.5 mg/kg/day, po for 4 days treated 3 days postinfection; type: functional; set-up: scale not given: the % may be the effect or the level left; how it was run: as §3
# Cryptosporidium parvum [13] = test: Antimicrobial activity against Cryptosporidium parvum infected in neonatal BALB/C mouse assessed as reduction in oocyst shedding at 5 mg/kg/day, po for 6 days treated 3 days postinfection; type: functional; set-up: scale not given: the % may be the effect or the level left; how it was run: as §3
# Cryptosporidium parvum [14] = test: Antimicrobial activity against Cryptosporidium parvum infected in neonatal BALB/C mouse assessed as reduction in trophozoites in ileum at 5 mg/kg/day, po for 6 days by hematoxylin and eosin staining; type: functional; set-up: scale not given: the % may be the effect or the level left
# How it was run: (§4)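 Infected neonatal BALB/c mice (10⁵ oocysts orally at 3 days old) dosed orally for 6 days from day 3; killed day 9. 1-cm ileal sections (1–6 cm proximal to appendix), appendix/ileocecal junction, and distal colon were formalin-fixed and H&E-stained. Trophozoites per 1,000 epithelial cells scored blind by two readers on duplicate sections. Per-mouse summary score summed across sections; compared with vehicle controls.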
# Cryptosporidium parvum [15] = test: Antimicrobial activity against Cryptosporidium parvum infected in neonatal BALB/C mouse assessed as reduction in trophozoites in appendix at 5 mg/kg/day, po for 6 days by hematoxylin and eosin staining; type: functional; set-up: scale not given: the % may be the effect or the level left; how it was run: as §4
# Cryptosporidium parvum [16] = test: Antimicrobial activity against Cryptosporidium parvum infected in neonatal BALB/C mouse assessed as reduction in trophozoites in colon at 5 mg/kg/day, po for 6 days by hematoxylin and eosin staining; type: functional; set-up: scale not given: the % may be the effect or the level left; how it was run: as §4
# Cryptosporidium parvum [17] = test: Antimicrobial activity against Cryptosporidium parvum infected in neonatal BALB/C mouse assessed as reduction in number of trophozoites at 5 mg/kg/day, po for 6 days; type: functional; set-up: scale not given: the % may be the effect or the level left; details: in the assay text read “100 mg/kg/day” for “5 mg/kg/day”; how it was run: as §4
# HCT-8 [18] = test: Cytotoxicity against human HCT8 cells assessed as reduction in viable cells after 48 hrs by MTS assay; type: cell-based; details: hct-8, 48 h
# HCT-8 [19] = test: Cytotoxicity against human HCT8 cells assessed as reduction in viable cells after 48 hrs at 1.6 uM by MTS assay; type: cell-based; details: hct-8, 48 h
# HCT-8 [20] = test: Cytotoxicity against human HCT8 cells assessed as reduction in viable cells at 80 uM by neutral red assay; type: cell-based; details: hct-8, 80 µM
# HCT-8 [21] = test: Cytotoxicity against human HCT8 cells assessed as reduction in viable cells by neutral red assay; type: cell-based
# HCT-8 [22] = test: Cytotoxicity against human HCT8 cells assessed as reduction in viable cells at 100 uM by neutral red assay; type: cell-based; details: hct-8, 100 µM
# Cryptosporidium parvum [23] = test: Antimicrobial activity against Cryptosporidium parvum infected in human HCT-8 cells; type: functional, organism-based
# Cryptosporidium parvum [24] = test: Antimicrobial activity against Cryptosporidium parvum infected in neonatal ICR swiss mouse assessed as reduction in oocyst shedding at 150 mg/kg/day, po measured on day 6; type: functional; set-up: scale not given: the % may be the effect or the level left
# Cryptosporidium parvum [25] = test: Antimicrobial activity against Cryptosporidium parvum infected in SCID mouse assessed as reduction in parasite burden at 100 mg/kg/day, po for 10 days; type: functional, organism-based
# Cryptosporidium parvum [26] = test: Antimicrobial activity against Cryptosporidium parvum infected in SCID mouse assessed as reduction in parasite burden at 200 mg/kg/day, po for 10 days; type: functional, organism-based
smiles,measurement,setting,value
NC[C@@H]1O[C@H](O[C@H]2[C@@H](O)[C@H](O[C@@H]3[C@@H](O)[C@H](N)C[C@H](N)[C@H]3O[C@H]3O[C@H](CO)[C@@H](O)[C@H](O)[C@H]3N)O[C@@H]2CO)[C@H](N)[C@@H](O)[C@@H]1O [PAROMOMYCIN],Activity,Cryptosporidium parvum [1],95%
same,Activity,Cryptosporidium parvum [2],96.4%
same,Activity,Cryptosporidium parvum [3],<2%
same,inhibition (INH),Cryptosporidium parvum [4],40%
same,Activity,Cryptosporidium parvum [5],>80%
same,Activity,Cryptosporidium parvum [6],90%
same,Activity,Cryptosporidium parvum [7],90%
same,Activity,Cryptosporidium parvum [8],90%
same,IC50,Cryptosporidium parvum [9],711 µM
same,Activity,Cryptosporidium parvum [10],85%
Cc1cc(/C=C/c2ccc3cc(N(C)C)ccc3[n+]2C)c(C)n1-c1ccccc1 [PYRVINIUM],Activity,Cryptosporidium parvum [11],92.6%
same,Activity,Cryptosporidium parvum [12],89.3%
same,Activity,Cryptosporidium parvum [13],96.6%
same,Activity,Cryptosporidium parvum [14],90%
same,Activity,Cryptosporidium parvum [15],90%
same,Activity,Cryptosporidium parvum [16],90%
same,Activity,Cryptosporidium parvum [17],99%
same,IC50,Cryptosporidium parvum [9],0.354 µM
same,Activity,HCT-8 [18],< 15%
same,Activity,HCT-8 [19],40%
CCN(CC)CCCC(C)Nc1ccnc2cc(Cl)ccc12 (stereo not drawn) [CHLOROQUINE],Activity,HCT-8 [20],12%
same,Activity,HCT-8 [21],< 5%
same,IC50,Cryptosporidium parvum [9],27 µM
same,Activity,HCT-8 [22],15%
CC(=O)Oc1ccccc1C(=O)Nc1ncc([N+](=O)[O-])s1 [NITAZOXANIDE],IC50,Cryptosporidium parvum [23],3.8 µM
same,Activity,Cryptosporidium parvum [24],<5%
same,Activity,Cryptosporidium parvum [25],inactive
same,Activity,Cryptosporidium parvum [26],inactive
